Data published in ChEMBL document CHEMBL4041530, “Development of spiroguanidine-derived α7 neuronal nicotinic receptor partial agonists” (Bioorg Med Chem Lett, 2017).
pEC50, pIC50: −log10 of the molar value.

Assays:
[1] = target: Neuronal acetylcholine receptor subunit alpha-7 (Homo sapiens, UniProt P36544); experiment: Agonist activity at alpha7 nAChR (unknown origin) expressed in HEK293 cells assessed as increase in calcium influx by Fluo-4-AM dye based FLIPR assay; assay type: cell-based
Method in brief: (§1)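 Ca2+-based fluorescence imaging plate reader screen, run as two assays: α7 nAChR agonism and 5-HT3A receptor antagonism. Number of determinations recorded per value.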

Homo sapiens = species on record: Homo sapiens; experiment: Selectivity ratio of IC50 for 5-HT3A receptor (unknown origin) to EC50 for alpha7 nAChR (unknown origin) expressed in HEK293 cells; assay type: cell-based
Method in brief: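 Selectivity ratio calculated as 5-HT3A IC50 (FLIPR Ca2+ antagonist assay) divided by α7 EC50 (FLIPR Ca2+ agonist assay).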

[2] = target: T1, 5-hydroxytryptamine receptor 3A (Homo sapiens, UniProt P46098); experiment: Antagonist activity at 5-HT3A receptor (unknown origin) assessed as decrease in calcium influx by Fluo-4-AM dye based FLIPR assay; method in brief: as §1
T1 sequence (P46098 whole entry): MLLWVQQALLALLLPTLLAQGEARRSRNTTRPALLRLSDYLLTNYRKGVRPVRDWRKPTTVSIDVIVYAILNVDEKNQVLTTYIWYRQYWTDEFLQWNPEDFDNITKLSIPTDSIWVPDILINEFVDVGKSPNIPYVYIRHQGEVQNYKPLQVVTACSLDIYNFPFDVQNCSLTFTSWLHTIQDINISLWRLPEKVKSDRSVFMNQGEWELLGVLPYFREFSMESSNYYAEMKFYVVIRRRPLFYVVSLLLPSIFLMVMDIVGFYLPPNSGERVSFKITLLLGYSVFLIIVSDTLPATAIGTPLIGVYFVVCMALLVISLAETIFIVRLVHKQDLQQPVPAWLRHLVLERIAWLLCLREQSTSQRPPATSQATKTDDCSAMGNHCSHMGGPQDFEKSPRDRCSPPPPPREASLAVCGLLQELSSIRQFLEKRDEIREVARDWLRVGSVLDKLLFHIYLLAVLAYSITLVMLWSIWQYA

[3] = target: Neuronal acetylcholine receptor subunit alpha-7 (Rattus norvegicus) (UniProt Q05941); experiment: Agonist activity at rat alpha7 nAChR expressed in HEK293 cells co-expressing human RIC-3 assessed as area under current curve at 10 uM at holding potential of -90 mV by whole-cell voltage clamp electrophysiology method relative to acetylcholine; assay type: cell-based
Method in brief: (§2)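 Concentration-response patch-clamp electrophysiology in HEK-293 cells expressing rat α7 nAChR. EC50 is taken from response area. Efficacy is given as Ymax from both area and peak response.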

[4] = target: Neuronal acetylcholine receptor subunit alpha-7 (Rattus norvegicus, UniProt Q05941); experiment: Agonist activity at rat alpha7 nAChR expressed in HEK293 cells co-expressing human RIC-3 assessed as area under current curve at holding potential of -90 mV by whole-cell voltage clamp electrophysiology method; assay type: cell-based; method in brief: as §2
[5] = target: Neuronal acetylcholine receptor subunit alpha-7 (Rattus norvegicus) (UniProt Q05941); experiment: Agonist activity at rat alpha7 nAChR expressed in HEK293 cells co-expressing human RIC-3 assessed as maximum peak current at 10 uM at holding potential of -90 mV by whole-cell voltage clamp electrophysiology method relative to acetylcholine; assay type: cell-based; method in brief: as §2
Rattus norvegicus [6] = experiment: In vivo agonist activity at alpha7 nAChR in Wistar rat assessed as induction of Arc gene expression in medial prefrontal cortex at 10 mg/kg, sc after 2 hrs by qPCR method relative to control; assay type: functional
Method in brief: (§3)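 Rats dosed sc at 0.3–10 mg/kg, or with vehicle at 2 mL/kg sc. Medial prefrontal cortex was assayed for c-fos and Arc expression, normalized to vehicle, with β2-microglobulin as the endogenous control. Data are mean ± SEM, N = 8. Dunnett's multiple comparison test against vehicle gave adjusted p values.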

Rattus norvegicus [7] = experiment: In vivo agonist activity at alpha7 nAChR in Wistar rat assessed as induction of c-fos gene expression in medial prefrontal cortex at 10 mg/kg, sc after 2 hrs by qPCR method relative to control; assay type: functional; method in brief: as §3
Rattus norvegicus [8] = experiment: Effect on beta2-microglobulin gene expression in Wistar rat medial prefrontal cortex at 10 mg/kg, sc after 2 hrs by qPCR method; assay type: ADME, organism-based; conditions: in vivo; method in brief: as §3

Neuronal acetylcholine receptor subunit alpha-7 (Homo sapiens, UniProt P36544), sequence (P36544 whole entry): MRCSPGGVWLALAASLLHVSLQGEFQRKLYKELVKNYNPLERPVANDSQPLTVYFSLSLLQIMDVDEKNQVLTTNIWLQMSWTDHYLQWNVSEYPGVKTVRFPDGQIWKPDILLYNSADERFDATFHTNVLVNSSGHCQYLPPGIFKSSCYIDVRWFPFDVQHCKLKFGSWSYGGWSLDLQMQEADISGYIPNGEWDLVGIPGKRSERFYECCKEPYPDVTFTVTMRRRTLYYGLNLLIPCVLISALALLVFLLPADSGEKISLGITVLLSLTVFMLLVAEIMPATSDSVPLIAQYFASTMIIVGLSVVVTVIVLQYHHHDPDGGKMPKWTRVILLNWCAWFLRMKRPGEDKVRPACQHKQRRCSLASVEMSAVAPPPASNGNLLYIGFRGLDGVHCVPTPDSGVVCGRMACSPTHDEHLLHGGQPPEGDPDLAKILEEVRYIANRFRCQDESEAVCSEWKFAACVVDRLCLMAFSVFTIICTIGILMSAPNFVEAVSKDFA
Neuronal acetylcholine receptor subunit alpha-7 (Rattus norvegicus), sequence (Q05941 whole entry): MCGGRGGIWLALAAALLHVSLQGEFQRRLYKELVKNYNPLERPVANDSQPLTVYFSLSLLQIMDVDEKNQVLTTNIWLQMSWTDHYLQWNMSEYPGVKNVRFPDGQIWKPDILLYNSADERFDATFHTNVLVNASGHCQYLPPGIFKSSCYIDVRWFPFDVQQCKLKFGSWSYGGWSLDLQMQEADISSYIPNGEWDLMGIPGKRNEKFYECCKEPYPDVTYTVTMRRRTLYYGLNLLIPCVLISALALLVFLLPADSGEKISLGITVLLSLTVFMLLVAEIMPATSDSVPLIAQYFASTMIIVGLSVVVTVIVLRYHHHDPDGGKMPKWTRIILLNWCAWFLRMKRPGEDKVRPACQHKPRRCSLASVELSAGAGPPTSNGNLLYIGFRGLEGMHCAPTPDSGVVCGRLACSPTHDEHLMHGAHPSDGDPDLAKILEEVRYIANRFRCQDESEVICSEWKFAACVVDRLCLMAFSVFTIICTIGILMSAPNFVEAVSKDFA
Neuronal acetylcholine receptor subunit alpha-7 (Rattus norvegicus, UniProt Q05941), sequence (Q05941 whole entry): as above

SMILES | pEC50 [1] | Ratio IC50/EC50 (Homo sapiens) | pIC50 [2] | Emax [3] [%] | pEC50 [4] | Emax [5] [%] | fold change (FC) (Rattus norvegicus [6]) | fold change (FC) (Rattus norvegicus [7]) | Activity (Rattus norvegicus [8])
Clc1ccc2c(NC3=NCC4(CN5CCC4CC5)N3)ncnn12 (stereo not drawn) | 7.21 | 610 | 4.42 |  |  |  |  |  | 
Clc1cnc(NC2=NCC3(CN4CCC3CC4)N2)cn1 (racemic) | 6.00 | 5.7 | 5.25 |  |  |  |  |  | 
Clc1ccc2nc(NC3=NCC4(CN5CCC4CC5)N3)sc2c1 (racemic) | 6.82 | 120 | 4.74 | 33 | 5.92 | 5 |  |  | 
c1ccc2c(NC3=NCC4(CN5CCC4CC5)N3)ncnc2c1 (racemic) | 6.28 | 27 | 4.84 |  |  |  |  |  | 
Clc1ccc(NC2=NCC3(CN4CCC3CC4)N2)nc1 (racemic) | 5.92 | 0.72 | 6.07 |  |  |  |  |  | 
CCN1C(Nc2nc3ccc(OC)cc3s2)=NCC12CN1CCC2CC1 (racemic) | < 5.00 | > 1 | < 4.92 |  |  |  |  |  | 
COc1ccc2nc(NC3=NCC4(CN5CCC4CC5)N3)sc2c1 (racemic) | 6.06 | 36 | 4.49 |  |  |  |  |  | 
c1cn(-c2cc(NC3=NCC4(CN5CCC4CC5)N3)ncn2)cn1 (racemic) | 6.85 | 460 | 5.19 |  |  |  |  |  | 
COc1cc(NC2=NCC3(CN4CCC3CC4)N2)ncn1 (racemic) | 5.89 | > 77 | < 4.00 |  |  |  |  |  | 
O=C(Oc1ccc(Br)cc1)N1CCN2CCC1CC2 [SSR180711] |  |  |  |  |  |  | 3.9 | 2.4 | Non-Toxic
